The source of these data is ChEMBL document CHEMBL1123601, “Enantiomers of 1-ethyl-7-[3-[(ethylamino)methyl]-1-pyrrolidinyl]-6,8-difluoro-1,4- dihydro-4-oxo-3-quinoline-carboxylic acid: preparation and biological activity” (J Med Chem, 1987).

Format in all cases: functional
One test has as its system Pseudomonas aeruginosa. Kind of test: Minimum inhibitory concentration (MIC) of compound was measured on Pseudomonas aeruginosa UI-18(gram negative organism). Put shortly:
(§1)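 MICs (µg/mL) by standard microdilution (microtitration), with the enantiomers tested side by side with racemate across the organism panel. Aqueous stocks made up in 0.1 N NaOH or KOH. Performed in duplicate or triplicate; error of one serial dilution.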

The subject of test [1] is Escherichia coli. Kind of test: Dose required to protect 50% of mice from lethal infection was measured on Escherichia coli vogel (subcutaneously). As to conditions: sc, read-out: PD50. In short, it runs like this:
(§2)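 Female CD-1 mice (18-22 g) were challenged intraperitoneally with about 100 median lethal doses of E. coli in 5% hog gastric mucin. Single doses were given at challenge in a twofold rising series, subcutaneously as an aqueous solution or orally by gavage in 5% gum acacia. Groups of 8 mice per dose were used. PD50 was estimated from survival by log probit, with experiments run in duplicate.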

Test [2] has as its system Staphylococcus aureus. Put plainly: Minimum inhibitory concentration (MIC) of compound was measured on Staphylococcus aureus UC-76(gram positive organism). In short, it runs like this: as §1
For test [3], the system named is Streptococcus pneumoniae. Kind of test: Dose required to protect 50% of mice from lethal infection was measured on Streptococcus pneumoniae SV-1(peroral administration). As to conditions: po, read-out: PD50. Put shortly: (§3)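 Female CD-1 mice (18-22 g) received an intraperitoneal challenge of about 100 median lethal doses of S. pneumoniae in tryptic soy broth. A single dose was given at challenge in a twofold rising series, subcutaneously in aqueous solution or by oral gavage in 5% gum acacia. Survival of 8 mice per dose gave PD50 by log probit, with experiments run in duplicate.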

Test [4] concerns Streptococcus pneumoniae. Put plainly: Dose required to protect 50% of mice from lethal infection was measured on Streptococcus pneumoniae SV-1 (subcutaneously). As to conditions: sc, read-out: PD50. Put shortly:
as §3

The next test relates to Klebsiella pneumoniae. Kind of test: Minimum inhibitory concentration (MIC) of compound was measured on Klebsiella pneumoniae MGH-2(gram negative organism). In short, it runs like this: as §1
In test [5] the test system is Escherichia coli. Put plainly: Minimum inhibitory concentration (MIC) of compound was measured on Escherichia coli H560 (gram negative organism). Put shortly: as §1
Test [6] relates to Escherichia coli. Put plainly: Minimum inhibitory concentration (MIC) of compound was measured on Escherichia coli Vogel(gram negative organism). In short, it runs like this:
as §1

The test system of another test is Providencia rettgeri. Kind of test: Minimum inhibitory concentration (MIC) of compound was measured on Providencia rettgeri H1771 (gram negative organism). In short, it runs like this:
as §1

Test [7] relates to Escherichia coli. Kind of test: Minimum concentration of compound needed to produce linear DNA at an intensity relative to oxolinic acid at 10 ug/mL was measured on Escherichia coli for gyrase-drug induced cleavage. Put shortly:
(§4)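 DNA gyrase from E. coli H560 cells. Endpoint is the minimum drug concentration (µg/mL) that converts closed circular DNA to linear DNA, through denaturation of the drug–gyrase–DNA complex, at an intensity relative to oxolinic acid at 10 µg/mL. Linear DNA is resolved by gel electrophoresis and stained with ethidium bromide. Runs in duplicate or triplicate; error of one serial dilution.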

The subject of test [8] is Streptococcus pneumoniae. Put plainly: Minimum inhibitory concentration (MIC) of compound was measured on Streptococcus pneumoniae SV-1(gram positive organism). In short, it runs like this: as §1
Test [9] relates to Escherichia coli. Put plainly: Concentration of compound needed to produce linear DNA at an intensity relative to oxolinic acid at 10 ug/mL was measured on Escherichia coli for gyrase-drug induced cleavage,. In short, it runs like this:
as §4

In another test the test system is Enterococcus faecalis. Kind of test: Minimum inhibitory concentration (MIC) of compound was measured on Streptococcus faecalis MGH-2(gram positive organism). In short, it runs like this:
as §1

For test [10], the system named is Streptococcus pyogenes. Kind of test: Minimum inhibitory concentration (MIC) of compound was measured on Streptococcus pyogenes C203 (gram positive organism). Put shortly:
as §1

For test [11], the system named is Staphylococcus aureus. Kind of test: Minimum inhibitory concentration (MIC) of compound was measured on Staphylococcus aureus H228 (gram positive organism). In short, it runs like this:
as §1

Test [12] has as its system Streptococcus pyogenes. Put plainly: Dose required to protect 50% of mice from lethal infection was measured on Streptococcus pyogenes C203 (s.c.). As to conditions: sc, read-out: PD50. In short, it runs like this:
(§5)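 The lethal systemic infection in female CD-1 mice (18-22 g) was an intraperitoneal challenge of about 100 median lethal doses. Compound was given once at challenge in twofold rising doses, subcutaneously as an aqueous solution or orally by gavage in 5% gum acacia. PD50 was estimated by log probit from survival of groups of 8 mice, with experiments run in duplicate.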

Test [13] has as its system Streptococcus pyogenes. Kind of test: Dose required to protect 50% of mice from lethal infection was measured on Streptococcus pyogenes C203 (p.o. administration). As to conditions: po, read-out: PD50. Put shortly: as §5
For test [14], the system named is Escherichia coli. Put plainly: Dose required to protect 50% of mice from lethal infection was measured on Escherichia coli vogel(peroral administration). As to conditions: po, read-out: PD50. In short, it runs like this: as §2
The test system of the next test is Enterobacter cloacae. Put plainly: Minimum inhibitory concentration (MIC) of compound was measured on Enterobacter cloacae HA 2646(gram negative organism). Put shortly: as §1

≈ marks a conversion by molar mass, not a printed value.

The MIC is the lowest concentration that inhibits growth of the organism. Lower therefore signals inhibition by little substance. Broadly, the IC50 is the concentration that gives 50% inhibition. Low readings indicate higher potency, high ones lower potency.

Turning to `CCn1cc(C(=O)O)c(=O)c2cc(F)c(N3CCNCC3)cc21` [NORFLOXACIN], the MIC in the test on Pseudomonas aeruginosa was 0.2 µg/mL (≈ 0.626 µM); against Staphylococcus aureus [2], 0.05 µg/mL (≈ 0.157 µM); against Klebsiella pneumoniae, 0.05 µg/mL (≈ 0.157 µM); in the test with Escherichia coli [5], 0.1 µg/mL (≈ 0.313 µM); in the test with Escherichia coli [6], 0.025 µg/mL (≈ 0.0783 µM); in the test on Providencia rettgeri it was 0.025 µg/mL (≈ 0.0783 µM). In addition, the minimal inhibitory concentration (MIC) in the test with Streptococcus pneumoniae [8] is 1.6 µg/mL (≈ 5.01 µM); in the test on Enterococcus faecalis, 1.6 µg/mL (≈ 5.01 µM); with Streptococcus pyogenes [10], 0.8 µg/mL (≈ 2.51 µM); against Staphylococcus aureus [11], 0.8 µg/mL (≈ 2.51 µM); against Enterobacter cloacae, 0.1 µg/mL (≈ 0.313 µM). Moreover, the ED50 was 0.7 mg/kg with Escherichia coli [1]; 150 mg/kg in the test with Streptococcus pneumoniae [3]; > 100 mg/kg in the test with Streptococcus pneumoniae [4]; 45 mg/kg in the test on Streptococcus pyogenes [12]; > 100 mg/kg in the test with Streptococcus pyogenes [13]; 1 mg/kg in the test with Escherichia coli [14]. Moreover, the Concentration with Escherichia coli [7] was determined as 1 µg/mL. Inhibition with Escherichia coli [9] was half-maximal at 5.5 µg/mL (≈ 17.2 µM) (IC50).
